# Source: PubChem BioAssay (several laboratories)
# Gli-Sufu antag – Gli-Sufu pathway antagonism | AID 588413 | actives 0.74% (n = 340,000) | Sufu-KO-LIGHT fibroblasts, Gli luciferase reporter luminescence | inhibition, % at 5 µM;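 active = inhibition above about 55%, limit read from the data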;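 note: 0% = DMSO-treated cells and 100% = wells with medium but no cells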
# Jurkat NFkB inh – lowers PMA/ionomycin-induced NF-kB signal in Jurkat cells; PMA/ionomycin-induced NF-kB luciferase reporter, luminescence; inhibition, % at 4 µM; actives 0.53% (n = 330,000); in the data active = inhibition above about 50%
# UPR CHOP act – activators of apoptotic arm of unfolded protein response (CHOP) | CHO-CHOP luciferase reporter, UPR activation, luminescence; percent of tunicamycin response over DMSO baseline | activation, % at 10 µM | actives 0.34% (n = 330,000);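 active = at 10 µM dose, activation of 40% or more, normalized to positive control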;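 note: 100% = tunicamycin at 10 µg/mL and 0% = DMSO alone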
#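 Material: CHO-CHOP cells, stable luciferase reporter of PERK-eIF2a-CHOP signalling; quantity: 500 reporter cells seeded per well; buffer or medium: F12 medium containing 10% fetal bovine serum; compound: one dose, 10 µM in 0.5% DMSO; incubation: 6 h compound treatment, 37 °C; measured by: Steady-Glo luciferase luminescence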
# CHOP inhibitor – inhibitors of CHOP induction in ER stress response; actives 3.8% (n = 220,000); CHO-K1 CHOP-promoter luciferase, tunicamycin-induced, 15-18 h; inhibition, % at 10 µM;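 active = compounds that reduced the stress-induced luciferase reporter signal by more than about 70% of percent inhibition, limit read from the data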;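 note: 0% = tunicamycin plus vehicle and 100% = wells without tunicamycin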
# 697 NFkB inh – inhibitors of the PMA/ionomycin-induced NF-kB reporter in 697 B cells; 697 B-cell NF-kB luciferase reporter, 16 h; inhibition, % at 4 µM; actives 0.33% (n = 330,000); AID 435022; in the data active = inhibition above about 35%
# XBP1 UPR activ – activators of adaptive arm of unfolded protein response (XBP1) | CHO-XBP1 luciferase reporter, IRE1-XBP1 UPR activation, luminescence; percent of tunicamycin response, DMSO as zero | activation, % at 20 µM | actives 0.33% (n = 330,000);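 active = versus positive control, 20 µM dose yields 30% or more activation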;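 note: 100% = tunicamycin at 10 µg/mL and 0% = DMSO only wells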
#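 Material: CHO-XBP1 cells stably carrying IRE1-XBP1-driven luciferase reporter / Amount: 1000 cells per well / Compound: 20 µM, 1% DMSO / Times: 6 h treatment, 37 °C / Detection: luciferase luminescence / Measure: % activation of reporter signal versus tunicamycin and DMSO controls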
# 697 NFkB conf – inhibitors of the PMA/ionomycin-induced NF-kB reporter in 697 B cells, retest; AID 449746; inhibition, % at 4 µM; 697 B-cell NF-kB luciferase, 16 h; actives 35% (n = 2,000); shares compounds with 697 NFkB inh; in the data active = inhibition mostly above about 28%, no sharp cut-off; inactive = mostly below about 22%
# CHOP UPR conf – apoptotic UPR (CHOP) activation, confirmed. CHO-CHOP cells, CHOP-luciferase reporter luminescence; percent of tunicamycin response, DMSO as zero. activation, % at 10 µM. shares compounds with UPR CHOP act. actives 64% (n = 1,000); in the data active = activation above about 33%;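 note: 0% = DMSO wells and 100% = tunicamycin 10 µg/mL wells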
# XBP1 UPR conf – adaptive UPR (XBP1) activation, confirmed | AID 485299 | CHO-XBP1 IRE1-XBP1 luciferase reporter, luminescence | activation, % at 20 µM | actives 63% (n = 1,000) | shares compounds with XBP1 UPR activ;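 active = reporter signal at least 30% of the positive control's activation in two or more of four replicate wells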;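 note: plate controls were DMSO negative control for no effect and tunicamycin 10 µg/mL positive control for full effect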
# Gli-Sufu confirm – confirmation of Gli-SUFU pathway antagonists; shares compounds with Gli-Sufu antag; inhibition, % at 5 µM; Sufu-KO-LIGHT cells, Gli luciferase reporter, luminescence; actives 40% (n = 2,500);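 active = mean inhibition at 5 µM reaching about 45%, limit read from the data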;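 note: plate controls were DMSO-treated cells for no effect and wells lacking cells for full effect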
# SufuKO cytotox – cytotoxic in Gli-SUFU antagonist counter-screen. actives 32% (n = 2,500). Sufu-KO-LIGHT cells cytotoxicity, ATP luminescence. shares compounds with Gli-Sufu antag. cytotoxicity, % at 5 µM. AID 651994;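 active = mean cytotoxicity at 5 µM above about 25%, limit read from the data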;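 note: cells exposed to compound overnight for roughly 16 to 18 hours; plate controls were DMSO wells with cells for no effect and medium without cells for full effect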
# Wnt3a cs – counter-screen for Gli-SUFU antagonists: Wnt3a reporter inhibition; shares compounds with Gli-Sufu antag; Wnt-LIGHT cells, Wnt3a-driven luciferase reporter, luminescence; inhibition, % at 6.25 µM; actives 20% (n = 2,500); AID 651995;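 active = mean inhibition above about 25%, limit read from the data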
# Active calls of the source: *; / = not tested or not shown; ! = repeats disagree. Compounds with a hit are over-represented: about 3.9% of the library has one in this group of screens.
SMILES,Gli-Sufu antag,Jurkat NFkB inh,UPR CHOP act,CHOP inhibitor,697 NFkB inh,XBP1 UPR activ,697 NFkB conf,others
CCOc1ccc(N(CC(=O)NCc2ccccc2Cl)S(=O)(=O)c2c(C)noc2C)cc1,-11,8,-1,/,-6,-5,/,
COc1cccc(CN2CCNC(=O)C2CC(=O)N(C)C2CCCCC2)c1OC (stereo not drawn),4,6,1,/,-8,0,/,
N#Cc1c(-c2ccc3c(c2)OCO3)cc[nH]c1=O,-4,8,0,/,9,-1,/,
COC(=O)c1cc(NC(=O)COC(=O)C2COc3ccccc3O2)cc(C(=O)OC)c1 (stereo not drawn),39,-9,-2,/,1,-1,/,
O=C(CC(=O)c1c(F)cccc1Cl)c1ccccc1O,-10,-28,0,/,-47,8,/,
COc1cc(/C=C/c2ccc3cccc(O)c3n2)cc(Cl)c1OC,-27,31,19,/,-324,66*,-249,XBP1 UPR conf=17
O=C(Nc1cccc(-c2nc3cccnc3s2)c1)C1c2ccccc2Oc2ccccc21,4,7,281*,69,-30,440*,/,CHOP UPR conf=75*;XBP1 UPR conf=466*
O=C1c2cccc3cccc(c23)C(=O)N1Nc1ccccc1,9,3,-2,13,7,6,/,
O=C(CCCN1C(=O)S/C(=C\C=C\c2ccccc2)C1=O)Nc1ccc(O)cc1,31,-32,64*,/,40*,11,32*,CHOP UPR conf=2
COC(=O)[C@@H]1[C@@H](C#N)C2(c3ccccc3-c3ccccc32)N(c2ccc(Cl)cc2)N1C#N,12,1,92*,82*,7,4,/,CHOP UPR conf=55*
Oc1[nH]c2ccccc2c1N=Nc1nc(Nc2ccccc2)nc(N2CCOCC2)n1,13,-2,12,19,53*,86*,52*,XBP1 UPR conf=8
CC(=O)OCC1=C[C@@H]2OC(=O)C3=CO[C@@H](O[C@@H]4O[C@H](CO)[C@@H](O)[C@H](O)[C@H]4O)[C@H]1[C@@H]32,-1,11,-1,/,7,0,/,
FC(F)(F)c1nnc(-c2ccccc2)nc1Oc1ccc(Cl)cc1Cl,10,-17,3,-61,2,-4,/,
CN(C)C(=O)CCc1ccc2c3c([nH]c2c1)[C@]1(CCc2ccccc2)[C@@H](C(=O)N2CCCCC2)C[C@H](CC(=O)NCc2ccco2)C(=O)N1CC3,8,/,40,/,39*,33*,24,XBP1 UPR conf=2
CCn1c(=O)cc(SCC(=O)N2CCN(C3CCCCC3)CC2)c2ccccc21,97*,14,1,6,48*,-1,19,Gli-Sufu confirm=46*;SufuKO cytotox=7;Wnt3a cs=22
Cn1c(=O)c2c(SCC(=O)Nc3ccccc3F)nc(-c3ccccc3F)nc2n(C)c1=O,7,7,55*,/,48*,355*,12*,CHOP UPR conf=101*;XBP1 UPR conf=73*
Cn1c(C2CCCN2C(=O)OC(C)(C)C)n[nH]c1=S (stereo not drawn),54,1,0,2,35,1,/,Gli-Sufu confirm=12;SufuKO cytotox=6;Wnt3a cs=-2
COc1cc(OC)c2c(-c3cccc(-c4ccc(O)cc4)c3)cc(=O)oc2c1,5,/,2,/,-16,19,/,
